For orientation: IC50 means the concentration that inhibits the measured activity by half. Higher therefore signals a need for much substance.

ov. rat/total and IC50 data for 21 molecules are collected here from ChEMBL document CHEMBL1130231, “Betidamino acid scan of the GnRH antagonist acyline” (J Med Chem, 1997).

For assay [1], the system named is Rattus norvegicus. In words: Ratio of ovulated rats to total number of rats determined in a anti-ovulatory assay by administering 250 microg of compound; 6/8. In kind it is functional, organism-based.
Assay [2] deals with Rattus norvegicus. The experiment in a line: Ratio of ovulated rats to total number of rats determined in a anti-ovulatory assay by administering 5 microg of compound; 2/8. In kind it is functional, organism-based.
For assay [3], the system named is Rattus norvegicus. The experiment in a line: Ratio of ovulated rats to total number of rats determined in a anti-ovulatory assay by administering 2.5 microg of compound; 2/8. In kind it is functional, organism-based.
The subject of assay [4] is Rattus norvegicus. In words: Ratio of ovulated rats to total number of rats determined in a anti-ovulatory assay by administering 10 microg of compound; 0/8. The assay is classed as functional, organism-based.
The test system of assay [5] is Rattus norvegicus. The experiment in a line: Ratio of ovulated rats to total number of rats determined in a anti-ovulatory assay by administering 5 microg of compound; 0/8. In kind it is functional, organism-based.
For assay [6], the system named is Rattus norvegicus. The experiment in a line: Ratio of ovulated rats to total number of rats determined in a anti-ovulatory assay by administering 2.5 microg of compound; 0/8. The assay is classed as functional, organism-based.
Assay [7] deals with Rattus norvegicus. In words: Ratio of ovulated rats to total number of rats determined in a anti-ovulatory assay by administering 1 microg of compound; 8/8. The assay is classed as functional, organism-based.
Assay [8] has as its target T1, Gonadotropin-releasing hormone receptor (Rattus norvegicus, UniProt P30969).
T1 sequence (P30969 whole entry): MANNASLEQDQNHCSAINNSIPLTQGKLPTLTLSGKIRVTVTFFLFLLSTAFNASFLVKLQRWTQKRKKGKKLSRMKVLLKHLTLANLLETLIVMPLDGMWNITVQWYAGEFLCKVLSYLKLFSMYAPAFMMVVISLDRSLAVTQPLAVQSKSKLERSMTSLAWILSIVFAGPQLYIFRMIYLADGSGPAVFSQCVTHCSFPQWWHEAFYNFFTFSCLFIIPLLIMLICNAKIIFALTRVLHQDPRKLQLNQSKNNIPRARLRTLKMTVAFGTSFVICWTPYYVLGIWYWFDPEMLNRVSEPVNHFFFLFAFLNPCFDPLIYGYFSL
The experiment in a line: Inhibition of binding of radiolabeled histrelin to Gonadotropin-releasing hormone receptor (GnRHr) in rat pituitary gland membranes. The assay is classed as cell membranes, Membrane. The gist of the method:
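Rat anterior pituitary membranes (male and female glands equal numbers), homogenized in 0.32 M sucrose/aprotinin, 4000g pellet, diluted 15-fold in 10 mM Hepes, 0.2% BSA, pH 7.6. Filtration onto PEI-treated glass filters, scintillation counting. IC50 in nM, duplicate, n = 1.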

The subject of assay [9] is Rattus norvegicus. The experiment in a line: Ratio of ovulated rats to total number of rats determined in a anti-ovulatory assay by administering 5 microg of compound; 1/8. In kind it is functional, organism-based.

Activity calls are given as the source filed them. The calls are words filed in the database; no cut-off is given here.

Take `CC(=O)Nc1ccc(C[C@H](NC(=O)[C@H](CO)NC(=O)[C@@H](Cc2cccnc2)NC(=O)[C@H](NC(=O)c2c[nH]nc2N)NC(=O)[C@@H](Cc2ccc3ccccc3c2)NC(C)=O)C(=O)N[C@H](Cc2ccc(NC(C)=O)cc2)C(=O)N[C@@H](CC(C)C)C(=O)N[C@@H](CCCCNC(C)C)C(=O)N2CCC[C@@H]2C(=O)N[C@H](C)C(N)=O)cc1`: the ov. rat/total entry with Rattus norvegicus [1] is “inactive”.
For `CC(=O)Nc1ccc(C[C@@H](NC(=O)[C@@H](NC(=O)c2ccc(NC(C)=O)cc2)NC(=O)[C@H](CO)NC(=O)[C@@H](Cc2cccnc2)NC(=O)[C@@H](Cc2ccc(Cl)cc2)NC(=O)[C@@H](Cc2ccc3ccccc3c2)NC(C)=O)C(=O)N[C@@H](CC(C)C)C(=O)N[C@@H](CCCCNC(C)C)C(=O)N2CCC[C@@H]2C(=O)N[C@H](C)C(N)=O)cc1`, the ov. rat/total entry in the assay on Rattus norvegicus [2] was “Partially active”.
Take `CC(=O)Nc1ccc(C[C@H](NC(=O)[C@H](CO)NC(=O)[C@@H](NC(=O)c2ccncc2)NC(=O)[C@@H](Cc2ccc(Cl)cc2)NC(=O)[C@@H](Cc2ccc3ccccc3c2)NC(C)=O)C(=O)N[C@H](Cc2ccc(NC(C)=O)cc2)C(=O)N[C@@H](CC(C)C)C(=O)N[C@@H](CCCCNC(C)C)C(=O)N2CCC[C@@H]2C(=O)N[C@H](C)C(N)=O)cc1` (single isomer, unassigned): the ov. rat/total entry in the assay on Rattus norvegicus [3] was “Partially active”. Also, in the assay with Rattus norvegicus [4], the ov. rat/total result was “Active”.
Consider `CC(=O)Nc1ccc(C[C@H](NC(=O)[C@@H](NC=O)NC(=O)[C@@H](Cc2cccnc2)NC(=O)[C@@H](Cc2ccc(Cl)cc2)NC(=O)[C@@H](Cc2ccc3ccccc3c2)NC(C)=O)C(=O)N[C@H](Cc2ccc(NC(C)=O)cc2)C(=O)N[C@@H](CC(C)C)C(=O)N[C@@H](CCCCNC(C)C)C(=O)N2CCC[C@@H]2C(=O)N[C@H](C)C(N)=O)cc1` (single isomer, unassigned), for which the ov. rat/total entry with Rattus norvegicus [5] was “Active”.
For the molecule `CC(=O)Nc1ccc(C[C@H](NC(=O)[C@H](CO)NC(=O)[C@@H](Cc2cccnc2)NC(=O)[C@@H](NC(=O)[C@@H](Cc2ccc3ccccc3c2)NC(C)=O)N(C)C(=O)c2ccc(Cl)cc2)C(=O)N[C@H](Cc2ccc(NC(C)=O)cc2)C(=O)N[C@@H](CC(C)C)C(=O)N[C@@H](CCCCNC(C)C)C(=O)N2CCC[C@@H]2C(=O)N[C@H](C)C(N)=O)cc1` (mixture of isomers), the ov. rat/total entry in the assay with Rattus norvegicus [1] is “inactive”.
`CC(=O)Nc1ccc(C[C@H](NC(=O)[C@H](CO)NC(=O)[C@@H](Cc2cccnc2)NC(=O)[C@@H](Cc2ccc(Cl)cc2)NC(=O)[C@@H](Cc2ccc3ccccc3c2)NC(C)=O)C(=O)N[C@@H](C(=O)N[C@@H](CC(C)C)C(=O)N[C@@H](CCCCNC(C)C)C(=O)N2CCC[C@@H]2C(=O)N[C@H](C)C(N)=O)N(C)C(=O)c2ccc(NC(C)=O)cc2)cc1` (mixture of isomers): in the assay with Rattus norvegicus [3], the ov. rat/total entry was “Partially active”.
`CN[C@@H](NC(=O)[C@H]1CCCN1C(=O)[C@H](CCCCNC(C)C)NC(=O)[C@H](CC(C)C)NC(=O)[C@@H](Cc1ccc(NC(C)=O)cc1)NC(=O)[C@H](Cc1ccc(NC(C)=O)cc1)NC(=O)[C@H](CO)NC(=O)[C@@H](Cc1cccnc1)NC(=O)[C@@H](Cc1ccc(Cl)cc1)NC(=O)[C@@H](Cc1ccc2ccccc2c1)NC(C)=O)C(N)=O`: the ov. rat/total result in the assay on Rattus norvegicus [6] is “Active”. Also, the ov. rat/total result in the assay on Rattus norvegicus [7] was “inactive”.
In the case of `CC(=O)Nc1ccc(C[C@H](NC(=O)[C@H](CO)NC(=O)[C@@H](Cc2cccnc2)NC(=O)[C@@H](Cc2ccc(Cl)cc2)NC(=O)[C@H](NC(C)=O)NC(=O)c2ccc3ccccc3c2)C(=O)N[C@H](Cc2ccc(NC(C)=O)cc2)C(=O)N[C@@H](CC(C)C)C(=O)N[C@@H](CCCCNC(C)C)C(=O)N2CCC[C@H]2C(=O)N[C@H](C)C(N)=O)cc1`, in assay [8], the 50% inhibitory concentration (IC50) came out at 0.88 nM.
Same read-out and setting: to `CC(=O)Nc1ccc(C[C@@H](NC(=O)[C@@H](NC(=O)c2ccc(NC(C)=O)cc2)NC(=O)[C@H](CO)NC(=O)[C@@H](Cc2cccnc2)NC(=O)[C@@H](Cc2ccc(Cl)cc2)NC(=O)[C@@H](Cc2ccc3ccccc3c2)NC(C)=O)C(=O)N[C@@H](CC(C)C)C(=O)N[C@@H](CCCCNC(C)C)C(=O)N2CCC[C@H]2C(=O)N[C@H](C)C(N)=O)cc1` belongs 0.51 nM.
`CC(=O)Nc1ccc(C[C@H](NC(=O)[C@H](CO)NC(=O)[C@@H](Cc2cccnc2)NC(=O)[C@@H](Cc2ccc(Cl)cc2)NC(=O)[C@@H](Cc2ccc3ccccc3c2)NC(C)=O)C(=O)N[C@H](Cc2ccc(NC(C)=O)cc2)C(=O)N[C@@H](CC(C)C)C(=O)NC(NC(=O)CNC(=N)N)C(=O)N2CCC[C@H]2C(=O)N[C@H](C)C(N)=O)cc1` (stereo not given in full) registered a half-inhibitory concentration (IC50) in [8] of 0.74 nM.
Still for that read-out and setting: the figure for `CC(=O)Nc1ccc(C[C@H](NC(=O)[C@H](CO)NC(=O)[C@@H](Cc2cccnc2)NC(=O)[C@@H](Cc2ccc(Cl)cc2)NC(=O)[C@@H](Cc2ccc3ccccc3c2)NC(C)=O)C(=O)N[C@H](Cc2ccc(NC(C)=O)cc2)C(=O)N[C@@H](NC(C)=O)C(=O)N[C@@H](CCCCNC(C)C)C(=O)N2CCC[C@H]2C(=O)N[C@H](C)C(N)=O)cc1` is 5 nM; for `CC(=O)Nc1ccc(C[C@H](NC(=O)[C@H](CO)NC(=O)[C@@H](Cc2cccnc2)NC(=O)[C@@H](Cc2ccc(Cl)cc2)NC(=O)[C@H](NC(C)=O)N(C)C(=O)c2ccc3ccccc3c2)C(=O)N[C@H](Cc2ccc(NC(C)=O)cc2)C(=O)N[C@@H](CC(C)C)C(=O)N[C@@H](CCCCNC(C)C)C(=O)N2CCC[C@H]2C(=O)N[C@H](C)C(N)=O)cc1` it is 9.2 nM; for `CC(=O)Nc1ccc(C[C@H](NC(=O)[C@H](CO)NC(=O)[C@@H](Cc2cccnc2)NC(=O)[C@@H](Cc2ccc(Cl)cc2)NC(=O)[C@@H](Cc2ccc3ccccc3c2)NC(C)=O)C(=O)N[C@H](Cc2ccc(NC(C)=O)cc2)C(=O)N[C@@H](NC(=O)C(C)C)C(=O)N[C@@H](CCCCNC(C)C)C(=O)N2CCC[C@H]2C(=O)N[C@H](C)C(N)=O)cc1` it is 2 nM.
As to `CN[C@@H](NC(=O)[C@@H]1CCCN1C(=O)[C@H](CCCCNC(C)C)NC(=O)[C@H](CC(C)C)NC(=O)[C@@H](Cc1ccc(NC(C)=O)cc1)NC(=O)[C@H](Cc1ccc(NC(C)=O)cc1)NC(=O)[C@H](CO)NC(=O)[C@@H](Cc1cccnc1)NC(=O)[C@@H](Cc1ccc(Cl)cc1)NC(=O)[C@@H](Cc1ccc2ccccc2c1)NC(C)=O)C(N)=O`, in assay [8], the 50% inhibitory concentration (IC50) was 0.9 nM.
Still for that read-out and setting: to `CC(=O)Nc1ccc(C[C@H](NC(=O)[C@H](CO)NC(=O)[C@H](Cc2cccnc2)NC(=O)[C@@H](Cc2ccc(Cl)cc2)NC(=O)[C@@H](Cc2ccc3ccccc3c2)NC(C)=O)C(=O)N[C@H](Cc2ccc(NC(C)=O)cc2)C(=O)N[C@@H](CC(C)C)C(=O)N[C@@H](CCCCNC(C)C)C(=O)N2CCC[C@H]2C(=O)N[C@H](C)C(N)=O)cc1` belongs 0.23 nM.
`CC(=O)Nc1ccc(C[C@H](NC(=O)[C@H](CO)NC(=O)[C@@H](Cc2cccnc2)NC(=O)[C@@H](Cc2ccc(Cl)cc2)NC(=O)[C@@H](Cc2ccc3ccccc3c2)NC(C)=O)C(=O)N[C@H](Cc2ccc(NC(C)=O)cc2)C(=O)N[C@H](C(=O)N[C@@H](CCCCNC(C)C)C(=O)N2CCC[C@@H]2C(=O)N[C@H](C)C(N)=O)N(C)C(C)=O)cc1`: the ov. rat/total result with Rattus norvegicus [9] is “Active”. In addition, the ov. rat/total result with Rattus norvegicus [3] is “Partially active”.
In the case of `CC(=O)Nc1ccc(C[C@H](NC(=O)[C@@H](NC(=O)[C@@H](Cc2cccnc2)NC(=O)[C@@H](Cc2ccc(Cl)cc2)NC(=O)[C@@H](Cc2ccc3ccccc3c2)NC(C)=O)N(C)C=O)C(=O)N[C@H](Cc2ccc(NC(C)=O)cc2)C(=O)N[C@@H](CC(C)C)C(=O)N[C@@H](CCCCNC(C)C)C(=O)N2CCC[C@H]2C(=O)N[C@H](C)C(N)=O)cc1` (single isomer, unassigned), the IC50 in assay [8] was 5.5 nM.
The same measure, in the same setting: the figure for `CC(=O)Nc1ccc(C[C@H](NC(=O)[C@H](CO)NC(=O)[C@@H](Cc2cccnc2)NC(=O)[C@@H](Cc2ccc(Cl)cc2)NC(=O)[C@@H](Cc2ccc3ccccc3c2)NC(C)=O)C(=O)N[C@H](Cc2ccc(NC(C)=O)cc2)C(=O)N[C@@H](CC(C)C)C(=O)N[C@@H](CCCCNC(C)C)C(=O)N2CCC[C@H]2C(=O)N[C@@H](C)C(N)=O)cc1` is 0.38 nM.
In the case of `CC(=O)Nc1ccc(C[C@H](NC(=O)[C@H](CO)NC(=O)[C@@H](Cc2cccnc2)NC(=O)[C@@H](Cc2ccc(Cl)cc2)NC(=O)[C@@H](Cc2ccc3ccccc3c2)NC(C)=O)C(=O)N[C@H](Cc2ccc(NC(C)=O)cc2)C(=O)N[C@@H](CC(C)C)C(=O)N[C@@H](CCCCNC(C)C)C(=O)N2CCC[C@@H]2C(=O)N[C@@H](C)C(N)=O)cc1`, the ov. rat/total result in the assay with Rattus norvegicus [6] was “Active”. Further, the ov. rat/total result with Rattus norvegicus [7] was “inactive”.
Take `CC(=O)Nc1ccc(C[C@H](NC(=O)[C@H](CO)NC(=O)[C@@H](Cc2cccnc2)NC(=O)[C@H](NC(=O)c2cnccn2)NC(=O)[C@@H](Cc2ccc3ccccc3c2)NC(C)=O)C(=O)N[C@H](Cc2ccc(NC(C)=O)cc2)C(=O)N[C@@H](CC(C)C)C(=O)N[C@@H](CCCCNC(C)C)C(=O)N2CCC[C@H]2C(=O)N[C@H](C)C(N)=O)cc1` (single isomer, unassigned): the IC50 in assay [8] worked out at 1700 nM.
The same measure, in the same setting: to `CC(=O)Nc1ccc(C[C@H](NC(=O)[C@H](CO)NC(=O)[C@@H](Cc2cccnc2)NC(=O)[C@H](NC(=O)c2cn[nH]c2N)NC(=O)[C@@H](Cc2ccc3ccccc3c2)NC(C)=O)C(=O)N[C@H](Cc2ccc(NC(C)=O)cc2)C(=O)N[C@@H](CC(C)C)C(=O)N[C@@H](CCCCNC(C)C)C(=O)N2CCC[C@H]2C(=O)N[C@H](C)C(N)=O)cc1` belongs 2500 nM.
